In ChEMBL document CHEMBL1133408, “5-Arylamino-2-methyl-4,7-dioxobenzothiazoles as inhibitors of cyclin-dependent kinase 4 and cytotoxic agents” (Bioorg Med Chem Lett, 2000):
pIC50: −log10 of the molar value. ≈ marks a conversion by molar mass, not a printed value.

What was measured:
COLO1 = assay: Inhibition of Col1 cancer cell proliferation; type: functional, cell-based, Homo sapiens
Procedure, shortened: (§1)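 Cytotoxicity measured by sulforhodamine B (SRB) assay following NCI protocols. Human tumour cell lines: A 549 (non-small cell lung, from NCI), Col 1 (human colon carcinoma, from University of Illinois at Chicago surgical oncology), HL-60 (myeloid leukaemia, from ATCC) and HepG2 (hepatocarcinoma, from ATCC).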

HL-60 = assay: Inhibition of HL60 cancer cell proliferation; type: functional, cell-based, Homo sapiens; procedure, shortened: as §1
[1] = biological target: Cyclin-dependent kinase 4 (Homo sapiens, UniProt P11802); assay: Inhibition of Cyclin-dependent kinase 4 (CDK4/cyclin Dl)
Sequence of Cyclin-dependent kinase 4 (P11802 whole entry): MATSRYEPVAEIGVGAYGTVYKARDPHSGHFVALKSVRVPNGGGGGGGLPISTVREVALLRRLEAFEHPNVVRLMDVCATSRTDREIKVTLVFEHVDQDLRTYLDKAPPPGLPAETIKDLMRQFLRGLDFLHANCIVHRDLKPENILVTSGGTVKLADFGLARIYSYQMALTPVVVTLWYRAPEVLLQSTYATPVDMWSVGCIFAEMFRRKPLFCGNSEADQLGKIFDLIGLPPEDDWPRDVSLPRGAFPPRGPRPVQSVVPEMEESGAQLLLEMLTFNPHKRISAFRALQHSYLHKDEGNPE

[2] = biological target: Cyclin-dependent kinase 2 (Homo sapiens, UniProt P24941); assay: Inhibition of Cyclin-dependent kinase 2 (CDK2/cyclin A)
A549 = assay: Inhibition of A549 cancer cell proliferation; type: functional, cell-based; settings: Homo sapiens; procedure, shortened: as §1
HepG2 = assay: Inhibition of HepG2 cancer cell proliferation; type: functional, cell-based; settings: Homo sapiens; procedure, shortened: as §1
[3] = Homo sapiens, COLO1, read-out: IC50
[4] = Homo sapiens, HL-60, read-out: IC50

Row | Compound | IC50 (COLO1; [3]) [µg/mL] | IC50 (HL-60; [4]) [µg/mL] | pIC50 [1] | pIC50 [2] | IC50 (A549) [µg/mL] | IC50 (HepG2) [µg/mL] | IC50 (COLO1; colo1) [µg/mL] | IC50 (HL-60; hl-60) [µg/mL]
1 | Cc1ccc(NC2=CC(=O)c3sc(C)nc3C2=O)cc1 | 1.08 (≈ 3.8 µM) | 0.3 (≈ 1.06 µM) | 5.22 | < 3.70 | 0.61 (≈ 2.15 µM) |  |  | 
2 | Cn1cnc2c(NCc3ccccc3)nc(NCCO)nc21 [OLOMOUCINE] | 87 (≈ 292 µM) | 50 (≈ 168 µM) |  |  | 57 (≈ 191 µM) |  |  | 
3 | CISPLATIN |  |  |  |  |  |  | 1.38 | 0.7
4 | Cc1nc2c(s1)C(=O)C=C(Nc1ccc(Cl)cc1)C2=O | 20 (≈ 65.6 µM) | 0.33 (≈ 1.08 µM) | 5.15 | < 3.70 | 3.6 (≈ 11.8 µM) | 3.23 (≈ 10.6 µM) |  | 
5 | CCOc1ccc(NC2=CC(=O)c3sc(C)nc3C2=O)cc1 | 2.09 (≈ 6.65 µM) | 0.29 (≈ 0.922 µM) | 4.70 | < 3.70 | 1.76 (≈ 5.6 µM) | 1.53 (≈ 4.87 µM) |  | 

Second part, the compound after the results:

Row | IC50 (COLO1; [3]) [µg/mL] | IC50 (HL-60; [4]) [µg/mL] | pIC50 [1] | pIC50 [2] | IC50 (A549) [µg/mL] | IC50 (HepG2) [µg/mL] | IC50 (COLO1; colo1) [µg/mL] | IC50 (HL-60; hl-60) [µg/mL] | Compound
6 | 1.85 (≈ 6.46 µM) | 0.26 (≈ 0.908 µM) | 5.17 | < 3.70 | 0.7 (≈ 2.44 µM) | 1.36 (≈ 4.75 µM) |  |  | Cc1nc2c(s1)C(=O)C=C(Nc1ccc(O)cc1)C2=O
7 | 2.01 (≈ 6.69 µM) | 0.27 (≈ 0.899 µM) | 5.25 | < 3.70 | 1.65 (≈ 5.49 µM) | 1.39 (≈ 4.63 µM) |  |  | COc1ccc(NC2=CC(=O)c3sc(C)nc3C2=O)cc1
8 | 1.93 (≈ 7.14 µM) | 0.28 (≈ 1.04 µM) | 5.22 | < 3.70 | 0.64 (≈ 2.37 µM) | 1.3 (≈ 4.81 µM) |  |  | Cc1nc2c(s1)C(=O)C=C(Nc1ccccc1)C2=O
9 | 6.57 (≈ 18.8 µM) | 0.28 (≈ 0.802 µM) | 5.17 | < 3.70 | 3.6 (≈ 10.3 µM) | 2.78 (≈ 7.96 µM) |  |  | Cc1nc2c(s1)C(=O)C=C(Nc1ccc(Br)cc1)C2=O
10 | 2.08 (≈ 5.25 µM) | 0.24 (≈ 0.606 µM) | 5.52 | < 3.70 | 2.08 (≈ 5.25 µM) | 1.95 (≈ 4.92 µM) |  |  | Cc1nc2c(s1)C(=O)C=C(Nc1ccc(I)cc1)C2=O
11 | 1.94 (≈ 6.73 µM) | 0.23 (≈ 0.798 µM) | 5.20 | < 3.70 | 1.69 (≈ 5.86 µM) | 1.51 (≈ 5.24 µM) |  |  | Cc1nc2c(s1)C(=O)C=C(Nc1ccc(F)cc1)C2=O
